# Among all 310,000 compounds or so, about 1,100 (0.35%) were called active.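 Rule for the calls: active = fluorescence ratio B-score, a plate-corrected score, at least three library SD, with initial intensity B-score within 5 SD; inactive = the rest.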 The list comes from a sample in which actives are over-represented; it also holds similar structures and randomly drawn compounds.
# Molecular target: Potassium voltage-gated channel subfamily KQT member 1 (Homo sapiens) (UniProt P51787)
# Test: potentiators or activators of KCNQ1 channel, primary screen, cell-based, thallium flux, high-throughput (AID 2648)
# Conditions: CHO-K1 KCNQ1, thallium flux FluxOR fluorescence, at 10 µM; hits give high values
# Outline: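 Assay system: stable KCNQ1 CHO-K1 line; medium: assay buffer, equal DMSO in all wells; timing: 90 min dye loading and 20 min compound exposure, both at room temperature; technique: kinetic FluxOR thallium fluorescence, 10-s 1-Hz baseline, 110-s post-stimulus read; read-out basis: B score of baseline-normalized fluorescence ratio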
# Sequence of Potassium voltage-gated channel subfamily KQT member 1 (Homo sapiens) (P51787 whole entry, looked up): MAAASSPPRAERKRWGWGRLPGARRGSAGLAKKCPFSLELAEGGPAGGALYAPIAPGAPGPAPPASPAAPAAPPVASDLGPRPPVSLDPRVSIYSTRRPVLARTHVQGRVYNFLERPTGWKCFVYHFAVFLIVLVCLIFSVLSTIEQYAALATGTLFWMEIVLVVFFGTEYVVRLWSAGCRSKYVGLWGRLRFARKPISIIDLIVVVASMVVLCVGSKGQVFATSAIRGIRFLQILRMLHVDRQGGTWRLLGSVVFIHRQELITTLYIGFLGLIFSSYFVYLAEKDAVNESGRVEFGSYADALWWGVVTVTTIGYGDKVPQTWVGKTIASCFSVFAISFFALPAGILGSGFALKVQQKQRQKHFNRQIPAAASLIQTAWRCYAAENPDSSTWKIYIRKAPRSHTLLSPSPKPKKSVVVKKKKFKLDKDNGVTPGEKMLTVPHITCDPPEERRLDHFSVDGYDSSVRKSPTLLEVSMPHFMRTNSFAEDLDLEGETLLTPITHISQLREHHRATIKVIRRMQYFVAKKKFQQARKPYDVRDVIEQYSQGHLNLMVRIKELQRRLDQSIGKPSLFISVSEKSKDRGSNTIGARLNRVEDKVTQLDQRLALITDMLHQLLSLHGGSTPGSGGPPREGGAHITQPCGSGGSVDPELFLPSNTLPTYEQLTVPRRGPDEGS
row,Structure (SMILES),B-score
1,CCCc1noc2c1/C(=N\O)CCC2,inactive
2,CC(C)(C)C1CCc2c(sc3nc(SCC(N)=O)nc(N)c23)C1 (centres undefined),inactive
3,COc1ccc(-n2cc(-c3ccccc3)c3c(=S)nc[nH]c32)cc1,8 (active)
4,O=C(COC(=O)c1ccccc1Br)Nc1nnc(-c2ccccc2)o1,inactive
5,CC(=O)c1c(C)[nH]c(C(=O)OCC(=O)Nc2sc3c(c2C#N)CCCC3)c1C,inactive
6,Cc1ccc(C(=O)NC(=S)Nc2ccccc2C)cc1,inactive
7,O=C(N/N=C/c1cccnc1)c1cc2ccccc2cc1O,inactive
8,CCC1(C)Cc2c(sc3[nH]c(=S)n(Cc4ccccc4)c(=O)c23)CO1 (centres undefined),57 (active)
9,O=C(Nc1ccccc1)c1cc2ccccc2[nH]1,inactive
10,CN(/N=C/c1ccccc1)C(=S)c1ccccc1,inactive
11,CS(=O)(=O)c1sc(C(=O)NC(=S)Nc2ccc(OC(F)(F)F)cc2)c2c1C=CCC2,11 (active)
12,c1ccc(-c2cc3c(NCC4COc5ccccc5O4)ncnc3s2)cc1 (centres undefined),inactive
13,CCCCNC(=O)c1ccc(-n2c(=S)[nH]c3ccccc3c2=O)cc1,inactive
14,CCOc1ccc(C(c2c(C)[nH][nH]c2=O)c2c(C)[nH][nH]c2=O)cc1OCC,inactive
15,FC(F)(F)c1ccc(CN2C[C@@H]3C(c4ccccc4)C4(c5ccccc5)CC3(C4)[C@H]2c2ccccc2)cc1 (some centres undefined),inactive
16,CC(=O)Nc1ccc(S(=O)(=O)N2CCC(C(=O)NC3CC3)CC2)cc1,inactive
17,CCC1(C)Cc2c(sc3nc(SC)[nH]c(=O)c23)CO1 (centres undefined),inactive
18,Cc1cccc(-c2nc3ccccc3c(=O)n2NC(=O)Cc2ccc(Cl)cc2)c1,inactive
19,O=C(CSc1nncn1-c1cccnc1)N1CCOCC1,inactive
20,CC1(C)CC[C@]2(C(=O)O)CC[C@]3(C)C(=CCC4[C@@]5(C)CC[C@H](O)C(C)(C)C5[C@H](O)C[C@]43C)[C@@H]2C1 (some centres undefined),10 (active)
21,O=C(N/N=C\c1cc2c(cc1Cl)OCO2)c1ccc(Br)s1,inactive
22,O=C(Cn1cncn1)N/N=C/c1c2ccccc2cc2ccccc12,inactive

row,Structure (SMILES),B-score
1,COC(=O)c1sccc1NS(=O)(=O)c1ccc(F)cc1F,inactive
2,Cc1ccc(/C=N/NC(=O)CSc2ccccn2)o1,inactive
3,CCOC(=O)c1sc(=S)n2c1[nH]c(=O)c1ccc(C(=O)OC)cc12,59 (active)
4,Cc1ccc(S(=O)(=O)Nc2ccc3ncccc3c2)cc1,inactive
5,CCCCn1c(=S)[nH]c2ncccc2c1=O,10 (active)
6,O=C1NC(c2cccc(Cl)c2)Nc2ccccc21 (centres undefined),inactive
7,O=C1N[C@@H](Cc2ccccc2)C(=O)N2[C@H]1C[C@]1(Br)c3ccccc3N(S(=O)(=O)c3ccccc3)[C@H]21,inactive
8,CCc1[nH]nc(C(=O)N2CCCC(CNS(=O)(=O)c3cccs3)C2)c1C (centres undefined),inactive
9,O=C(NC(=S)NC1CCCCC1)c1ccc(Cl)cc1,9 (active)
10,COCCNC(=O)CN1C(=O)CSc2ncccc21,inactive
11,O=C(N1CCCCC1)N1CCN(C(=O)N2CCCCC2)CC1,10 (active)
12,COc1ccc(C(=O)NC(=S)NC2CCCCC2)cc1,inactive
13,Cc1ccc(OS(=O)(=O)c2ccc(-c3csc(C)n3)s2)c(C)c1,inactive
14,FC(F)(F)Oc1ccc(NC(=S)NCc2ccccc2)cc1,inactive
15,O=C1CCCc2c1nc(-c1cccc(Cl)c1)n2O,inactive
16,CCOC(=O)c1c(C)nn(-c2ncccc2NC(=O)CCC(=O)O)c1C,inactive
17,CN(Cc1cccs1)C(=O)Cc1c[nH]c2ccccc12,inactive
18,Cc1cccc(NC(=S)NCCN(C2CCCCC2)C2CCCC2)c1,inactive
19,CCN(CC)S(=O)(=O)c1ccc(NC(=O)c2cccnc2Cl)c(NC(=O)c2cccnc2Cl)c1,13 (active)
20,CN1CCN(S(=O)(=O)c2ccc(NC(=S)NC(=O)C3CC3)cc2)CC1,inactive
21,CCCOc1ccc(C(=O)C(CCC(CNCC)C(=O)c2ccc(OCCC)cc2)CNCC)cc1 (centres undefined),inactive
22,CCc1nccn1CCC(=O)N1CCCC(N2CCN(c3ccccc3F)CC2)C1 (centres undefined),inactive

row,Structure (SMILES),B-score
1,COc1cc2ccccc2cc1C(=O)N(CCN(C)C)c1nc2c(F)cccc2s1,inactive
2,CCOc1ccc(Br)cc1S(=O)(=O)Nc1cccc(S(=O)(=O)N(CC)CC)c1,inactive
3,Cc1ccc(/C=N/NC(=O)c2cc3ccccc3cc2O)o1,41 (active)
4,COc1cccc(NC(=S)NC(=O)c2c(Cl)c(C)nn2C)c1,8 (active)
5,c1ccc2c(c1)OCC(CNc1ncnc3nc[nH]c13)O2 (centres undefined),8 (active)
6,Cc1ccc(CNC(=O)[C@@H](NC(=O)Cc2ccccc2)C(C)C)cc1,inactive
7,Cc1cc(C)nc(N2CCC(C(=O)Nc3ccc4c(c3)OCCO4)CC2)n1,inactive
8,Cc1cccc(NC(=O)c2cccnc2Cl)n1,inactive
9,Cc1cccc(NC(=S)NC(=O)c2ccc(Br)o2)c1,25 (active)
10,O=C(CCN1C(=O)c2ccccc2C1=O)NCCN1CCOCC1,inactive
11,COc1ccc(C(=O)NNC(=S)NC(=O)c2ccccc2)cc1,10 (active)
12,Cc1cccc(NC(=O)c2ccc([N+](=O)[O-])o2)c1,inactive
13,CCCC(=O)n1nc(-c2ccccc2)nc1N,20 (active)
14,CCN(CC)S(=O)(=O)c1ccc(Cl)c(NC(=O)c2ccncc2)c1,inactive
15,CC(=O)NS(=O)(=O)c1ccc(NC(=O)/C=C/c2ccccc2Cl)cc1,inactive
16,COC(=O)c1sccc1NC(=O)CSc1ccccc1NS(=O)(=O)c1cc(Cl)ccc1Cl,12 (active)
17,O=C(CNS(=O)(=O)c1ccc(Br)s1)NCc1ccc2c(c1)OCO2,inactive
18,Cc1ccc(S(=O)(=O)N(C)C)cc1NC(=O)COC(=O)/C=C/c1cccs1,inactive
19,CCOC(=O)CN(C(=O)COc1nc(-c2ccccc2)cc(C)c1C#N)c1ccc(F)cc1,inactive
20,OC(CNCc1ccc(Cl)c(Cl)c1)c1ccccc1 (centres undefined),inactive
21,COc1ccc(OC)c(CCNC(=O)c2nn(C)c3c2CS(=O)(=O)c2ccccc2-3)c1,inactive
22,O=C(NC1=NCCS1)[C@H](Cc1ccccc1)N1C(=O)c2ccccc2C1=O,inactive

row,Structure (SMILES),B-score
1,Cc1c(C(=O)NC(C)C2CC3CCC2C3)cccc1[N+](=O)[O-] (centres undefined),inactive
2,Oc1c(Cl)cc(Cl)c(Cl)c1Cc1c(O)c(Cl)cc(Cl)c1Cl,87 (active)
3,COc1ccccc1OCc1nc2ccccc2s1,inactive
4,Clc1ccc(C[n+]2cc(-c3ccc(Cl)cc3)n3c2CCC3)cc1,inactive
5,CC(C)(C)c1ccc(Cn2nnc3c(=O)[nH]c(C4CCCN(C(=O)c5ccco5)C4)nc32)cc1 (centres undefined),inactive
6,Cc1sc2ncnc(N3CCC(C(=O)Nc4nc5ccc(Cl)cc5s4)CC3)c2c1C,inactive
7,Cc1ccc(NC(=O)c2cc3ccccc3o2)cc1,inactive
8,COC(=O)Cn1c2ccc(C)cc2c2nc(C)sc21,inactive
9,Cc1cccc(-n2c(C)cc(/C=N/NC(N)=S)c2C)c1,8 (active)
10,Cn1c2ccccc2c2cc(/C=C(\NC(=O)c3ccccc3)C(=O)NCC(=O)O)ccc21,inactive
11,Cc1ccc(S(=O)(=O)N(CC(=O)NCCSC2CCCCC2)c2ccccc2F)cc1,inactive
12,Cc1cccc(C(=O)NCCCN(C)CCCNC(=O)c2cccc(C)c2)c1,inactive
13,Cc1oc2cc3oc(=O)ccc3cc2c1C,inactive
14,CCC1(C)Cc2c(sc3nc4n(c(=O)c23)CCCS4)CO1 (centres undefined),inactive
15,CCOC(=O)C1=C(C)Nc2sc(C(=O)c3ccc(Br)cc3)c(N)c2C1c1ccc(C(=O)OC)cc1 (centres undefined),inactive
16,OC(CNC1CCCC1)COc1ccc(F)cc1 (centres undefined),inactive
17,O=C1/C(=C\Nc2ccccc2)CCN1c1ncccn1,inactive
18,O=C(NCCc1ccco1)C(=O)NCCC1CCCCN1S(=O)(=O)c1ccccc1 (centres undefined),inactive
19,O=c1[nH]cnc2c1c(-c1ccccc1)cn2-c1ccc(F)cc1,inactive
20,CC(C)COC(=O)C1C2C=CC3(CN(C(C)c4ccc(Br)cc4)C(=O)C13)O2 (centres undefined),inactive
21,COc1ccc(C(=O)C2CCCN(C(=O)c3cnsn3)C2)c(C)c1 (centres undefined),inactive
22,Cc1cccc(-n2c(C)cc(/C=N\NC(=O)c3cccs3)c2C)c1,inactive

row,Structure (SMILES),B-score
1,CCCCNC(=O)CCn1c(=S)[nH]c2cc3c(cc2c1=O)OCO3,inactive
2,CCCc1nc2sc3c(c2c(=O)n1NC(=O)CCCl)CCCC3,inactive
3,Cc1ccc(CNC(=O)CCC(=O)N2CC(C)Sc3ccccc32)cc1 (centres undefined),inactive
4,O=C(Nc1cccn(Cc2ccccc2Cl)c1=O)NC1CCCCC1,inactive
5,N#Cc1nc(N)nc(N(c2ccccc2)c2ccccc2)n1,inactive
6,CCc1cc2c(=O)c(-c3ccon3)c(N)oc2cc1OC,inactive
7,CCCc1ccc(OCC(=O)NNC(=S)NC(=O)c2ccco2)cc1,10 (active)
8,CC(=O)C12CC(C)=C(C)CC1CC1C3CCC4=CC(=O)CCC4(C)C3CCC12C (centres undefined),inactive
9,O=C(N1CCOCC1)N1CCOCC1,inactive
10,CCCCNC(=O)CN1C(=O)NC(Cc2ccccc2)(Cc2ccccc2)C1=O,inactive
11,O=c1c(-c2cccc(Cl)c2)c[nH]n1-c1ccccc1,inactive
12,Cc1ccc(C)c(NC(=O)C(OC(=O)c2ccc(C)s2)c2ccccc2)c1 (centres undefined),inactive
13,Cc1sc(NC(=O)C2=COCCO2)c(C#N)c1C,inactive
14,CC1(C)C2CC[C@]3(C)C(CC=C4[C@@H]5C[C@@](C)(CO)CC[C@]5(C(=O)O)CC[C@]43C)[C@@]2(C)CC[C@@H]1O (some centres undefined),inactive
15,COCCNC(=O)CSc1nc2sccc2c(=O)n1-c1ccccc1,inactive
16,CC(=O)Nc1sc2c(c1C(c1cccc(F)c1)N1CCN(CCO)CC1)CCCC2 (centres undefined),inactive
17,CCn1c(=S)[nH]c2sc3c(c2c1=O)CCCCC3,92 (active)
18,COc1ccc(NC(=O)C(=O)NCC(c2ccco2)N2CCc3ccccc3C2)cc1 (centres undefined),inactive
19,O=C(c1cccs1)n1nc(NCc2ccccc2)nc1NCc1ccccc1,inactive
20,COc1cc(Br)cc(/C=N/c2ncn[nH]2)c1O,12 (active)
21,Cc1cccc(/C(N)=N/OC(=O)c2ccccc2Cl)c1,inactive

# Source: PubChem BioAssay AID2648 (Johns Hopkins Ion Channel Center, 2010)
